ChEMBL document CHEMBL1122364, “Preparation of 2-amino-4(3H)-oxopyrimido[5,4-b] [1,4]thiazines (5-thiapterins) and their evaluation as cofactors for phenylalanine hydroxylase” (J Med Chem, 1983)

Tests used:
[1] = molecular target: T1, Phenylalanine-4-hydroxylase (Rattus norvegicus, UniProt P04176); assay: Tested for competitive binding inhibition against phenylalanine hydroxylase in rat liver
T1 sequence (P04176 whole entry): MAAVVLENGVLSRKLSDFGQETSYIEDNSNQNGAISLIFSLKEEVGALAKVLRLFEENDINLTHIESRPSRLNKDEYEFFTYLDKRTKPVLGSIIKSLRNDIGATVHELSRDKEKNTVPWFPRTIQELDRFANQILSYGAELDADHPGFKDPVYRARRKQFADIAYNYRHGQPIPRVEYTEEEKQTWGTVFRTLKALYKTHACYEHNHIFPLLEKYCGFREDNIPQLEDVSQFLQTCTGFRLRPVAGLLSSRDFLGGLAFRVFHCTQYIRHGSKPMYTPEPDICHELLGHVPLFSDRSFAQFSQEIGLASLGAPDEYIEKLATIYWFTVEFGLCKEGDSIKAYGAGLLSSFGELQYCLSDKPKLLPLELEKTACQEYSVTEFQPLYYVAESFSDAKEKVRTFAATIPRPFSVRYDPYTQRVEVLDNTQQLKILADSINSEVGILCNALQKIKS
Procedure, shortened: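 Initial rate of tyrosine formation followed at 25 °C as the rise in absorbance at 275 nm. The cofactor was 6-MePH₄ at 12.5–50 μM.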

[2] = Michaelis-Menten constant was determined for the compound

SMILES	Ki [1] [µM]	Km [2] [µM]
Nc1nc(O)c2c(n1)NCC(c1ccccc1)[S+]2[O-] (stereo unspecified)	7	–
Nc1nc(O)c2c(n1)NCC[S+]2[O-] (stereo unspecified)	400	–
Nc1nc(O)c2c(n1)SCC(c1ccccc1)N2 (stereo unspecified)	500	–
Nc1nc(O)c2c(n1)NCCN2	–	130
Nc1nc(N)c(Sc2ccccc2)c(O)n1	4.7	–
Nc1nc(O)c2c(n1)NCC(c1ccccc1)N2 (stereo unspecified)	–	3

Results, then the compound that gave them:

Ki [1] [µM]	Km [2] [µM]	SMILES
0.2	–	Nc1nc2c(c(=O)[nH]1)SC(c1ccccc1)CN2 (stereo unspecified)
85	–	Nc1nc(O)c2c(n1)NCCS2
36	–	CC1CNc2nc(N)[nH]c(=O)c2S1 (stereo unspecified)
–	40	CC1CNc2nc(N)[nH]c(=O)c2N1 (stereo unspecified)
125	–	CC1CNc2nc(N)nc(O)c2[S+]1[O-] (stereo unspecified)
